Laboratory results: ChEMBL document CHEMBL5724801, “EUbOPEN Chemogenomics Library - Multiplex” (2024)
Where “and” joins values, the source holds several entries; their conditions need not be identical. Equal entries are not always repeated.

System: HEK-293T
Assay: Multiplex assay against HEK293T
Format: toxicity, cell-based
Conditions: human
In short: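 On a CQ1 microscope at 37°C and 5% CO2, live cells were imaged after compound addition. They had been stained at seeding with Hoechst33342, BioTracker Green Microtubule Cytoskeleton Dye, MitoTracker Red and Annexin V Alexa Fluor 680. CellPathfinder machine-learning gating assigned cells to Hoechst high-intensity objects or normal cells, normal cells to healthy, pyknosed or fragmented nuclei, and pyknosed cells to mitotic or apoptotic. Tubulin, mitochondrial-mass and membrane-permeability phenotypes are per cents of healthy-nucleus cells.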

[1] = 12 h, 1 µM, compound concentration 1 uM
[2] = 12 h, 10 µM, compound concentration 10 uM
[3] = 24 h, 1 µM, compound concentration 1 uM
[4] = 24 h, 10 µM, compound concentration 10 uM
[5] = 48 h, 1 µM, compound concentration 1 uM
[6] = 48 h, 10 µM, compound concentration 10 uM

SMILES: CCOC(=O)c1cnn(-c2ccc(NC(=O)C(Cl)=C(Cl)Cl)cc2)c1C(F)(F)F
- Population Apoptotic (%) [1]: 11.04% and 11.54%
- Population Fragmented Nuclei (%) [1]: 2.46% and 4.48%
- Population Hoechst High Intensity Objects (%) [1]: 0.27% and 0%
- Population Membrane Permeable-Phenotype (%) [1]: 0.49% and 0%
- Population Mitochondria Different-Phenotype (%) [1]: 37.44% and 16.67%
- Population Mitotic Cells (%) [1]: 88.96% and 88.46%
- Population Normal (%) [1]: 99.73% and 100%
- Population Pyknosed Nuclei (%) [1]: 42.08% and 77.61%
- Total Cell Count [1]: 367 and 134
- Population Apoptotic (%) [2]: 29.28% and 34.92%
- Population Fragmented Nuclei (%) [2]: 10.14% and 2.8%
- Population Healthy Nuclei (%) [2]: 26.57% and 9.09%
- Population Hoechst High Intensity Objects (%) [2]: 0.35% and 0%
- Population Membrane Permeable-Phenotype (%) [2]: 1.32% and 0%
- Population Mitochondria Different-Phenotype (%) [2]: 18.42% and 46.15%
- Population Mitotic Cells (%) [2]: 70.72% and 65.08%
- Population Normal (%) [2]: 99.65% and 100%
- Population Pyknosed Nuclei (%) [2]: 63.29% and 88.11%
- Total Cell Count [2]: 287 and 143
- Population Apoptotic (%) [3]: 14.69% and 14.29%
- Population Fragmented Nuclei (%) [3]: 1.44% and 6.88%
- Population Healthy Nuclei (%) [3]: 72.84% and 31.87%
- Population Hoechst High Intensity Objects (%) [3]: 0.18% and 0%
- Population Membrane Permeable-Phenotype (%) [3]: 2.47% and 1.96%
- Population Mitochondria Different-Phenotype (%) [3]: 18.02% and 7.84%
- Population Mitotic Cells (%) [3]: 85.31% and 85.71%
- Population Normal (%) [3]: 99.82% and 100%
- Population Pyknosed Nuclei (%) [3]: 25.72% and 61.25%
- Population Apoptotic (%) [4]: 63.22% and 90.58%
- Population Fragmented Nuclei (%) [4]: 11.84% and 6.41%
- Population Healthy Nuclei (%) [4]: 12.77% and 5.13%
- Population Hoechst High Intensity Objects (%) [4]: 3.6% and 0%
- Population Membrane Permeable-Phenotype (%) [4]: 0%
- Population Mitochondria Different-Phenotype (%) [4]: 29.27% and 37.5%
- Population Normal (%) [4]: 96.4% and 100%
- Population Pyknosed Nuclei (%) [4]: 75.39% and 88.46%
- Population Tubulin-Different-Phenotype (%) [4]: 29.27% and 37.5%
- Total Cell Count [4]: 333 and 156
- Population Fragmented Nuclei (%) [5]: 2.62% and 2.05%
- Population Healthy Nuclei (%) [5]: 85.68% and 49.74%
- Population Hoechst High Intensity Objects (%) [5]: 0.22% and 0%
- Population Membrane Permeable-Phenotype (%) [5]: 5.07% and 1.03%
- Population Mitochondria Different-Phenotype (%) [5]: 16.62% and 27.84%
- Population Mitotic Cells (%) [5]: 94.87% and 81.91%
- Population Normal (%) [5]: 99.78% and 100%
- Population Apoptotic (%) [6]: 53.58% and 95.86%
- Population Fragmented Nuclei (%) [6]: 14.99% and 9.58%
- Population Healthy Nuclei (%) [6]: 8.65% and 3.59%
- Population Hoechst High Intensity Objects (%) [6]: 1.42% and 0.6%
- Population Membrane Permeable-Phenotype (%) [6]: 0%
- Population Mitochondria Different-Phenotype (%) [6]: 43.33% and 100%
- Population Normal (%) [6]: 98.58% and 99.4%
- Population Pyknosed Nuclei (%) [6]: 76.37% and 86.83%
- Population Tubulin-Different-Phenotype (%) [6]: 23.33% and 66.67%
- Total Cell Count [6]: 352 and 168

SMILES: COc1cc(Nc2ncc3c(n2)-c2ccc(Cl)cc2C(c2c(F)cccc2OC)=NC3)ccc1C(=O)O [ALISERTIB]
- Population Apoptotic (%) [1]: 38% and 61%
- Population Fragmented Nuclei (%) [1]: 3% and 7%
- Population Healthy Nuclei (%) [1]: 88% and 85%
- Population Hoechst High Intensity Objects (%) [1]: 5% and 7%
- Population Membrane Permeable-Phenotype (%) [1]: 0%
- Population Mitochondria Different-Phenotype (%) [1]: 44% and 69%
- Population Mitotic Cells (%) [1]: 61% and 38%
- Population Normal (%) [1]: 94% and 93%
- Population Pyknosed Nuclei (%) [1]: 7%
- Population Tubulin-Different-Phenotype (%) [1]: 46% and 49%
- Population Apoptotic (%) [2]: 61% and 88%
- Population Fragmented Nuclei (%) [2]: 8% and 9%
- Population Healthy Nuclei (%) [2]: 74% and 72%
- Population Hoechst High Intensity Objects (%) [2]: 9% and 15%
- Population Membrane Permeable-Phenotype (%) [2]: 0%
- Population Mitochondria Different-Phenotype (%) [2]: 80% and 82%
- Population Normal (%) [2]: 90% and 84%
- Population Pyknosed Nuclei (%) [2]: 16% and 17%
- Population Tubulin-Different-Phenotype (%) [2]: 68% and 54%
- Population Apoptotic (%) [3]: 50% and 47%
- Population Fragmented Nuclei (%) [3]: 10% and 9%
- Population Healthy Nuclei (%) [3]: 82% and 81%
- Population Hoechst High Intensity Objects (%) [3]: 3% and 9%
- Population Membrane Permeable-Phenotype (%) [3]: 0%
- Population Mitochondria Different-Phenotype (%) [3]: 25% and 47%
- Population Mitotic Cells (%) [3]: 50% and 52%
- Population Normal (%) [3]: 96% and 90%
- Population Pyknosed Nuclei (%) [3]: 7% and 9%
- Population Tubulin-Different-Phenotype (%) [3]: 31% and 30%
- Population Apoptotic (%) [4]: 54% and 56%
- Population Fragmented Nuclei (%) [4]: 8% and 12%
- Population Healthy Nuclei (%) [4]: 74% and 55%
- Population Membrane Permeable-Phenotype (%) [4]: 0% and 1%
- Population Mitochondria Different-Phenotype (%) [4]: 75% and 86%
- Population Mitotic Cells (%) [4]: 45% and 43%
- Population Normal (%) [4]: 93% and 65%
- Population Pyknosed Nuclei (%) [4]: 16% and 31%
- Population Tubulin-Different-Phenotype (%) [4]: 64% and 50%
- Population Apoptotic (%) [5]: 31% and 57%
- Population Fragmented Nuclei (%) [5]: 14% and 16%
- Population Healthy Nuclei (%) [5]: 79% and 77%
- Population Membrane Permeable-Phenotype (%) [5]: 0%
- Population Mitochondria Different-Phenotype (%) [5]: 14% and 27%
- Population Mitotic Cells (%) [5]: 68% and 42%
- Population Normal (%) [5]: 96% and 84%
- Population Pyknosed Nuclei (%) [5]: 5%
- Population Tubulin-Different-Phenotype (%) [5]: 17% and 24%
- Population Apoptotic (%) [6]: 48% and 82%
- Population Fragmented Nuclei (%) [6]: 13% and 19%
- Population Healthy Nuclei (%) [6]: 78% and 61%
- Population Membrane Permeable-Phenotype (%) [6]: 0% and 4%
- Population Mitochondria Different-Phenotype (%) [6]: 57% and 73%
- Population Normal (%) [6]: 94% and 67%
- Population Pyknosed Nuclei (%) [6]: 7% and 19%
- Population Tubulin-Different-Phenotype (%) [6]: 42% and 38%
